Results as given in ChEMBL document CHEMBL4007430, “Synthesis and Cytostatic and Antiviral Profiling of Thieno-Fused 7-Deazapurine Ribonucleosides” (J Med Chem, 2017).

What was measured:
[1] = system: HCT-116; experiment: Cytotoxicity against p53 deficient human HCT116 cells assessed as cell growth inhibition after 72 hrs by MTS assay; type: functional, cell-based; conditions: HCT-116, 72 h
Procedure, shortened: (§1)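 Cells were exposed to compound for 3 days, then stained with MTS as a quantitative metabolic read-out. IC50 is the concentration that inhibits cell growth by 50%.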

[2] = system: CCRF-CEM; experiment: Inhibition of mitosis in human CCRF-CEM cells assessed as pH3Ser10 positive cells after 24 hrs by flow cytometric analysis; type: functional, cell-based
[3] = system: BJ; experiment: Cytotoxicity against human BJ cells assessed as cell growth inhibition after 72 hrs by MTS assay; type: cell-based; procedure, shortened: as §1
[4] = system: CCRF-CEM; experiment: Induction of apoptosis in human CCRF-CEM cells assessed as accumulation at subG1 phase at 5 times IC50 after 24 hrs by propidium iodide staining-based flow cytometric analysis (reference value: 2.32%); type: functional
[5] = system: CCRF-CEM; experiment: Cell cycle arrest in human CCRF-CEM cells assessed as accumulation at G2/M phase at 5 times IC50 after 24 hrs by propidium iodide staining-based flow cytometric analysis (reference value: 14.70%); type: functional
[6] = system: Hepatitis C virus; experiment: Anti-HCV activity against Hepatitis C virus genotype 2a infected in human Huh7 replicon cells after 96 hrs by luciferase reporter gene assay; type: functional, cell-based, Hepacivirus hominis; conditions: Huh-7, 96 h
[7] = system: CCRF-CEM; experiment: Cell cycle arrest in human CCRF-CEM cells assessed as accumulation at G0/G1 phase at 5 times IC50 after 24 hrs by propidium iodide staining-based flow cytometric analysis (reference value: 41.11%); type: functional
[8] = Cytotoxicity against human HuH7 cells; type: cell-based, Huh-7
[9] = Cytotoxicity against human K562-TAX cells assessed as cell growth inhibition after 72 hrs by MTS assay; type: functional, cell-based; procedure, shortened: as §1
[10] = system: HCT-116; experiment: Cytotoxicity against human HCT116 cells assessed as cell growth inhibition after 72 hrs by MTS assay; type: functional, cell-based; conditions: HCT-116, 72 h; procedure, shortened: as §1
[11] = system: CCRF-CEM; experiment: Cell cycle arrest in human CCRF-CEM cells assessed as accumulation at G2/M phase at IC50 after 24 hrs by propidium iodide staining-based flow cytometric analysis (reference value: 14.70%); type: functional
[12] = system: K562; experiment: Cytotoxicity against human K562 cells assessed as cell growth inhibition after 72 hrs by MTS assay; type: functional, cell-based; conditions: K562, 72 h; procedure, shortened: as §1
[13] = system: MRC5; experiment: Cytotoxicity against human MRC5 cells assessed as cell growth inhibition after 72 hrs by MTS assay; type: cell-based; conditions: MRC5, 72 h; procedure, shortened: as §1
[14] = system: CCRF-CEM; experiment: Cell cycle arrest in human CCRF-CEM cells assessed as accumulation at S phase at 5 times IC50 after 24 hrs by propidium iodide staining-based flow cytometric analysis (reference value: 44.20%); type: functional
[15] = system: CCRF-CEM; experiment: Inhibition of DNA synthesis in human CCRF-CEM cells assessed as decrease in BrdU incorporation by measuring synthesized DNA levels at 5 times IC50 after 24 hrs by propidium iodide staining-based flow cytometric analysis (reference value: 52.66%); type: functional
[16] = system: CCRF-CEM; experiment: Inhibition of mitosis in human CCRF-CEM cells assessed as pH3Ser10 positive cells at 5 times IC50 after 24 hrs by flow cytometric analysis (reference value: 1.74%); type: functional
[17] = system: U2OS; experiment: Cytotoxicity against human U2OS cells assessed as cell growth inhibition after 72 hrs by MTS assay; type: functional, cell-based
[18] = system: HL-60; experiment: Cytotoxicity against human HL60 cells assessed as reduction in cell viability after 72 hrs by XTT assay; type: functional, cell-based; conditions: HL-60, 72 h
Procedure, shortened: (§2)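 Cells were incubated with compound for 3 days. Viability was then measured with the XTT tetrazolium assay.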

[19] = system: HeLa S3; experiment: Cytotoxicity against human HeLaS3 cells assessed as reduction in cell viability after 72 hrs by XTT assay; type: functional, cell-based; conditions: HeLa S3, 72 h; procedure, shortened: as §2
[20] = system: CCRF-CEM; experiment: Inhibition of RNA synthesis in human CCRF-CEM cells assessed as decrease in BrU incorporation by measuring synthesized RNA levels at IC50 after 24 hrs by propidium iodide staining-based flow cytometric method (reference value: 53.09%); type: functional
[21] = system: Hepatitis C virus; experiment: Anti-HCV activity against Hepatitis C virus genotype 1b infected in human Huh7 replicon cells after 96 hrs by luciferase reporter gene assay; type: functional, cell-based, Hepacivirus hominis; conditions: Huh-7, 96 h
[22] = system: A549; experiment: Cytotoxicity against human A549 cells assessed as cell growth inhibition after 72 hrs by MTS assay; type: functional, cell-based; conditions: A549, 72 h; procedure, shortened: as §1
[23] = system: CCRF-CEM; experiment: Cell cycle arrest in human CCRF-CEM cells assessed as accumulation at G0/G1 phase at IC50 after 24 hrs by propidium iodide staining-based flow cytometric analysis (reference value: 41.11%); type: functional
[24] = system: CCRF-CEM; experiment: Inhibition of RNA synthesis in human CCRF-CEM cells assessed as decrease in BrU incorporation by measuring synthesized RNA levels at 5 times IC50 after 24 hrs by propidium iodide staining-based flow cytometric method (reference value: 53.09%); type: functional
[25] = system: CCRF-CEM; experiment: Inhibition of DNA synthesis in human CCRF-CEM cells assessed as decrease in BrdU incorporation by measuring synthesized DNA levels at IC50 after 24 hrs by propidium iodide staining-based flow cytometric analysis (reference value: 52.66%); type: functional
[26] = system: CCRF-CEM; experiment: Cytotoxicity against human CCRF-CEM cells assessed as cell growth inhibition after 72 hrs by MTS assay
[27] = system: CCRF-CEM; experiment: Cell cycle arrest in human CCRF-CEM cells assessed as accumulation at S phase at IC50 after 24 hrs by propidium iodide staining-based flow cytometric analysis (reference value: 44.20%); type: functional
[28] = Cytotoxicity against mrp-1/mdr-1 overexpressing human CEM-DNR-bulk cells assessed as cell growth inhibition after 72 hrs by MTS assay; type: functional, cell-based
Procedure, shortened: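 Cells were exposed to compound for 3 days, then stained with MTS as a quantitative metabolic read-out.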

[29] = system: CCRF-CEM; experiment: Inhibition of mitosis in human CCRF-CEM cells assessed as pH3Ser10 positive cells at IC50 after 24 hrs by flow cytometric analysis (reference value: 1.74%); type: functional
[30] = system: HepG2; experiment: Cytotoxicity against human HepG2 cells assessed as reduction in cell viability after 72 hrs by XTT assay; type: functional, cell-based; conditions: HepG2, 72 h; procedure, shortened: as §2
[31] = system: CCRF-CEM; experiment: Induction of apoptosis in human CCRF-CEM cells assessed as accumulation at subG1 phase at IC50 after 24 hrs by propidium iodide staining-based flow cytometric analysis (reference value: 2.32%); type: functional

Row | SMILES | IC50 [1] | Activity [2] | IC50 [3] | Activity [4] | Activity [5] | EC50 [6] | Activity [7] | CC50 [8] | IC50 [9] | IC50 [10] | Activity [11] | IC50 [12] | IC50 [13] | Activity [14] | BrdU+ cells (%) [15] | pH3Ser10+ cells (%) [16] | IC50 [17] | IC50 [18] | IC50 [19] | BrU+ cells (%) [20] | other results
1 | Cc1ncnc2c1c1sccc1n2[C@@H]1O[C@H](CO)[C@@H](O)[C@H]1O | 70 nM | Dose-dependent effect | 150 nM | 16.72% | 15.1% | 60 nM | 28.72% | > 44400 nM | 720 nM | 50 nM | 12.41% | 140 nM | 1660 nM | 56.18% | 60.89% | 3.55% | 200 nM | 210 nM | 720 nM | 33.92% | EC50 [21]: 110 nM; IC50 [22]: 210 nM; Activity [23]: 29.74%; BrU+ cells (%) [24]: 47.83%; BrdU+ cells (%) [25]: 50.76%; IC50 [26]: 20 nM; Activity [27]: 57.85%; IC50 [28]: > 50000 nM; pH3Ser10+ cells (%) [29]: 0.89%; IC50 [30]: 440 nM; Activity [31]: 13.5%
2 | COc1ncnc2c1c1ccsc1n2[C@@H]1O[C@H](CO)[C@@H](O)[C@H]1O | 640 nM | Dose-dependent effect | 7490 nM | 11.22% | 12.27% | 400 nM | 23.76% | > 44400 nM | 11100 nM | 610 nM | 19.25% | 1060 nM | > 50000 nM | 63.97% | 55.12% | 0.38% | 930 nM | 570 nM | 230 nM | 28.75% | EC50 [21]: 230 nM; IC50 [22]: 1230 nM; Activity [23]: 35.73%; BrU+ cells (%) [24]: 8.31%; BrdU+ cells (%) [25]: 62.59%; IC50 [26]: 220 nM; Activity [27]: 45.01%; IC50 [28]: > 50000 nM; pH3Ser10+ cells (%) [29]: 1.17%; IC50 [30]: 1330 nM; Activity [31]: 2.55%
3 | COc1ncnc2c1c1sccc1n2[C@@H]1O[C@H](CO)[C@@H](O)[C@H]1O | 130 nM | Dose-dependent effect | 400 nM | 17.46% | 5.86% | 15000 nM | 18.67% | 13900 to 29200 nM | 4050 nM | 130 nM | 14.73% | 200 nM | 25200 nM | 75.47% | 63.58% | 0.41% | 460 nM | 110 nM | 900 nM | 34.93% | EC50 [21]: 950 nM; IC50 [22]: 220 nM; Activity [23]: 34.35%; BrU+ cells (%) [24]: 26.27%; BrdU+ cells (%) [25]: 56%; IC50 [26]: 130 nM; Activity [27]: 50.91%; IC50 [28]: 61800 nM; pH3Ser10+ cells (%) [29]: 1.07%; IC50 [30]: 150 nM; Activity [31]: 11.17%
4 | Cc1ncnc2c1c1ccsc1n2[C@@H]1O[C@H](CO)[C@@H](O)[C@H]1O | 330 nM | Dose-dependent effect | > 50000 nM | 3.83% | 13.74% | 240 nM | 35.09% | > 44400 nM | 47600 nM | 400 nM | 13.76% | 460 nM | > 50000 nM | 51.16% | 54.08% | 1.37% | 560 nM | 370 nM | 570 nM | 38.29% | EC50 [21]: 60 nM; IC50 [22]: 720 nM; Activity [23]: 40.67%; BrU+ cells (%) [24]: 18.84%; BrdU+ cells (%) [25]: 54.48%; IC50 [26]: 30 nM; Activity [27]: 45.57%; IC50 [28]: 33900 nM; pH3Ser10+ cells (%) [29]: 1.37%; IC50 [30]: 470 nM; Activity [31]: 2.35%
